# Key:
# HL-60(TB) [1] = assay: Growth inhibition of human HL-60(TB) cells incubated for 24 hrs by MTT assay; format: functional, cell-based; conditions: HL-60, 24 h
# How it was run: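 Cells at 1.2-1.8×10^4 cells/ml in DMEM with 10% FBS, 10 µg/ml insulin and 1% penicillin/streptomycin, plated overnight at 37°C. Serial 10-fold dilutions added to 0.01–100 µM final, medium as negative control, 24 h. MTT (5 mg/ml) added for 4 h, formazan dissolved in acid-isopropanol, A490 read. Eight separate experiments; percent viable cells used to derive IC50.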
# MOLT-4 [2] = assay: Growth inhibition of human MOLT4 cells incubated for 24 hrs by MTT assay; format: functional, cell-based; conditions: MOLT-4, 24 h
# HL-60(TB) [3] = assay: Cell cycle arrest in human HL-60(TB) cells assessed as accumulation of apoptotic cells in pre-G phase at 0.294 uM after 24 hrs by propidium iodide staining based flow cytometry (reference value: 1.44%); format: functional
# HL-60(TB) [4] = assay: Cell cycle arrest in human HL-60(TB) cells assessed as accumulation at G0/G1 phase at 0.294 uM after 24 hrs by propidium iodide staining based flow cytometry (reference value: 68.43%); format: functional
# HL-60(TB) [5] = assay: Cell cycle arrest in human HL-60(TB) cells assessed as accumulation at G2/M phase at 0.294 uM after 24 hrs by propidium iodide staining based flow cytometry (reference value: 7.29%); format: functional
# HL-60(TB) [6] = assay: Cell cycle arrest in human HL-60(TB) cells assessed as accumulation at S phase at 0.294 uM after 24 hrs by propidium iodide staining based flow cytometry (reference value: 22.84%); format: functional
# MOLT-4 [7] = assay: Cell cycle arrest in human MOLT4 cells assessed as accumulation of apoptotic cells in pre-G phase at 0.43 uM after 24 hrs by propidium iodide staining based flow cytometry (reference value: 0.88%); format: functional
# How it was run: (§1)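 MOLT-4 cells (1×10^6) exposed 24 h to 0.160 or 0.430 μM test agent, DMSO (0.002%) control; trypsinized, washed in ice-cold PBS, fixed in ice-cold 70% ethanol ≥2 h at 4°C, washed, stained with propidium iodide DNA kit; cell cycle distribution (pre-G, G0/G1, S, G2/M) by flow cytometry.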
# MOLT-4 [8] = assay: Cell cycle arrest in human MOLT4 cells assessed as accumulation at G0/G1 phase at 0.43 uM after 24 hrs by propidium iodide staining based flow cytometry (reference value: 74.22%); format: functional; how it was run: as §1
# MOLT-4 [9] = assay: Cell cycle arrest in human MOLT4 cells assessed as accumulation at G2/M phase at 0.43 uM after 24 hrs by propidium iodide staining based flow cytometry (reference value: 4.35%); format: functional; how it was run: as §1
# MOLT-4 [10] = assay: Cell cycle arrest in human MOLT4 cells assessed as accumulation at S phase at 0.43 uM after 24 hrs by propidium iodide staining based flow cytometry (reference value: 20.55%); format: functional; how it was run: as §1
# HL-60(TB) [11] = assay: Induction of apoptosis in human HL-60(TB) cells assessed as live cells at 0.294 uM after 24 hrs by Annexin V-FITC/propidium iodide staining based flow cytometry (reference value: 98.57%); format: functional
# HL-60(TB) [12] = assay: Induction of apoptosis in human HL-60(TB) cells assessed as early apoptotic cells at 0.294 uM after 24 hrs by Annexin V-FITC/propidium iodide staining based flow cytometry (reference value: 0.84%); format: functional
# HL-60(TB) [13] = assay: Induction of apoptosis in human HL-60(TB) cells assessed as late apoptotic cells at 0.294 uM after 24 hrs by Annexin V-FITC/propidium iodide staining based flow cytometry (reference value: 0.39%); format: functional
# HL-60(TB) [14] = assay: Induction of apoptosis in human HL-60(TB) cells assessed as necrotic cells at 0.294 uM after 24 hrs by Annexin V-FITC/propidium iodide staining based flow cytometry (reference value: 0.2%); format: functional
# MOLT-4 [15] = assay: Induction of apoptosis in human MOLT4 cells assessed as live cells at 0.43 uM after 24 hrs by Annexin V-FITC/propidium iodide staining based flow cytometry (reference value: 99.12%); format: functional
# MOLT-4 [16] = assay: Induction of apoptosis in human MOLT4 cells assessed as early apoptotic cells at 0.43 uM after 24 hrs by Annexin V-FITC/propidium iodide staining based flow cytometry (reference value: 0.53%); format: functional
# MOLT-4 [17] = assay: Induction of apoptosis in human MOLT4 cells assessed as late apoptotic cells at 0.43 uM after 24 hrs by Annexin V-FITC/propidium iodide staining based flow cytometry (reference value: 0.24%); format: functional
# MOLT-4 [18] = assay: Induction of apoptosis in human MOLT4 cells assessed as necrotic cells at 0.43 uM after 24 hrs by Annexin V-FITC/propidium iodide staining based flow cytometry (reference value: 0.11%); format: functional
# HL-60(TB) [19] = assay: Induction of apoptosis in human HL-60(TB) cells assessed as increase in apoptotic cells at 0.294 uM after 24 hrs by Annexin V-FITC/propidium iodide staining based flow cytometry relative to control; format: functional
# MOLT-4 [20] = assay: Induction of apoptosis in human MOLT4 cells assessed as increase in apoptotic cells at 0.43 uM after 24 hrs by Annexin V-FITC/propidium iodide staining based flow cytometry relative to control; format: functional
smiles,measurement,setting,value
CCOC(=O)C1=C(C)NC(SCc2nnc(-c3ccc(Cl)cc3)o2)=NC1c1ccccc1Cl (stereo unspecified),IC50,HL-60(TB) [1],193 µM
same,IC50,MOLT-4 [2],255 µM
CCOC(=O)C1=C(C)NC(SCc2nnc(-c3ccccc3)o2)=NC1c1ccc(Cl)cc1 (stereo unspecified),IC50,HL-60(TB) [1],74.4 µM
same,IC50,MOLT-4 [2],344 µM
CCOC(=O)C1=C(C)NC(SCc2nnc(-c3ccc(C)cc3)o2)=NC1c1ccc(Cl)cc1 (stereo unspecified),IC50,HL-60(TB) [1],220 µM
same,IC50,MOLT-4 [2],538 µM
CCOC(=O)C1=C(C)NC(=S)NC1c1cccc(O)c1 (stereo unspecified) [MONASTROL],IC50,HL-60(TB) [1],0.147 µM
same,IC50,MOLT-4 [2],0.215 µM
same,Activity,HL-60(TB) [3],6.89%
same,Activity,HL-60(TB) [4],61.23%
same,Activity,HL-60(TB) [5],9.98%
same,Activity,HL-60(TB) [6],21.9%
same,Activity,MOLT-4 [7],8.63%
same,Activity,MOLT-4 [8],55.72%
same,Activity,MOLT-4 [9],13.92%
same,Activity,MOLT-4 [10],21.73%
same,Activity,HL-60(TB) [11],90.89%
same,Activity,HL-60(TB) [12],3.07%
same,Activity,HL-60(TB) [13],3.19%
same,Activity,HL-60(TB) [14],0.63%
same,Activity,MOLT-4 [15],89.2%
same,Activity,MOLT-4 [16],3.39%
same,Activity,MOLT-4 [17],4.21%
same,Activity,MOLT-4 [18],1.03%
same,fold change (FC),HL-60(TB) [19],5.1
same,fold change (FC),MOLT-4 [20],10
